Data as given in ChEMBL document CHEMBL5335768, “Expanding the knowledge around antitubercular 5-(2-aminothiazol-4-yl)isoxazole-3-carboxamides: Hit-to-lead optimization and release of a novel antitubercular chemotype via scaffold derivatization” (Eur J Med Chem, 2023).
≈ marks a conversion by molar mass, not a printed value. Calls of active or inactive are those of the source. No cut-off for these calls is given here.

What was measured:
[1] = test system: Mycobacterium tuberculosis; test: Antitubercular activity against Mycobacterium tuberculosis H37Rv assessed as inhibition of bacterial growth incubated for 7 days by REMA method; type: functional; conditions: Mycobacterium tuberculosis, H37Rv, 168 h; time 7 day; read-out: MIC90
[2] = Cytotoxicity against human THP-1 cells assessed as reduction in cell viability measured after 72 hrs by MTT assay; type: toxicity, cell-based
Outline: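 THP-1 monocytes were differentiated to macrophages with PMA 100 ng/mL for 72 h. They were then exposed to compounds at 1, 10, 50 and 100 μM for 72 h, each tested twice. MTT at 1 mg/mL in RPMI with 5% FBS was added for 2 h at 37 °C; formazan was dissolved in DMSO and read at 570 nm. Viability is given as % of control; IC50 from non-linear regression.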

[3] = Half life in human liver microsomes at 1 uM preincubated with NADP+ for 5 mins prior to compound addition by HPLC-MRM-MS analysis; type: ADME, Microsome
Outline: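 Pooled HLM at 1 mg/mL protein in 100 mM PBS pH 7.4 with an NADPH-regenerating mix: G6P 10 mM, NADP+ 2 mM, MgCl2 5 mM, G6PDH 1.5 U/mL (stock concentrations). Pre-incubated 5 min at 37 °C, then compound added to 1 μM final (1% DMSO).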

[4] = test system: Mycobacteroides abscessus; test: Antitubercular activity against Mycobacterium abscessus Bamboo assessed as inhibition of bacterial growth at 100 uM measured after 3 days by broth microdilution method; type: functional; conditions: 72 h, time 3 day
Outline: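 Twofold serial dilutions inoculated at OD600 0.05; incubated at 37 °C, shaking at 110 rpm, for 3 days (M. abscessus Bamboo) or 4 days (M. avium 11). […] Clarithromycin positive control; data representative of two independent replicates.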

[5] = test system: Mycobacterium avium; test: Antitubercular activity against Mycobacterium avium 11 assessed as inhibition of bacterial growth at 100 uM measured after 4 days by broth microdilution method; type: functional; conditions: Mycobacterium avium, 11, 96 h, time 4 day
[6] = Drug metabolism in human liver microsomes assessed as 5-(2-((4-(hydroxymethyl)phenyl)amino)thiazol-4-yl)-N-phenylisoxazole-3-carboxamide formation at 100 uM measured after 180 mins by HR-MS analysis; type: ADME, Microsome; conditions: 3 h
Outline: (§1)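 Metabolite ID: test compound at 100 μM initial concentration in pooled HLM incubates. Aliquots were taken at start and after 180 min, quenched with ACN, centrifuged and analysed by full-scan LC-HR-MS (Orbitrap, ESI+ and ESI−, resolution 15000). Data-dependent CID MS/MS was acquired at 30–35 V.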

[7] = Drug metabolism in human liver microsomes assessed as 5-(2-((3-hydroxy-4-methylphenyl)amino)thiazol-4-yl)-N-phenylisoxazole-3-carboxamide formation at 100 uM measured after 180 mins by HR-MS analysis; type: ADME, Microsome; conditions: 3 h; outline: as §1
[8] = Drug metabolism in human liver microsomes assessed as retention time of 5-(2-((4-(hydroxymethyl)phenyl)amino)thiazol-4-yl)-N-phenylisoxazole-3-carboxamide at 250 nM by HPLC-MS/MS analysis; type: ADME, Microsome; conditions: 0.25 µM
Outline: (§2)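 Spiking: 10 μL HLM incubate was diluted with 90 μL ACN alone or with 250 nM of each synthetic hydroxylated standard in ACN. After centrifugation, HPLC-MS/MS retention times were compared for co-elution with the metabolites.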

[9] = Drug metabolism in human liver microsomes assessed as retention time of 5-(2-((3-hydroxy-4-methylphenyl)amino)thiazol-4-yl)-N-phenylisoxazole-3-carboxamide at 250 nM by HPLC-MS/MS analysis; type: ADME, Microsome; conditions: 0.25 µM; outline: as §2
[10] = Drug metabolism in human liver microsomes assessed as retention time of metabolite with molecular mass [M+30] at 250 nM by HPLC-MS/MS analysis; type: ADME, Microsome; conditions: 0.25 µM
[11] = test system: Mycobacterium marinum; test: Antitubercular activity against Mycobacterium marinum ATCC BAA-535 assessed as inhibition of bacterial growth measured after 3 weeks by broth microdilution method; type: functional; conditions: ATCC BAA-535, 504 h
[12] = test system: Mycobacterium marinum; test: Antitubercular activity against mCherry-labeled Mycobacterium marinum infected in Zebra fish larvae assessed as reduction in granuloma formation at 6 to 8 ng, iv; type: functional, organism-based; conditions: dose 6-8 ng
[13] = Toxicity in Zebrafish infected with Mycobacterium marinum assessed as enlarged heart at 6 to 8 ng. iv; parameters: species or system Danio rerio; conditions: in vivo, dose 6-8 ng
[14] = Toxicity in Zebrafish infected with Mycobacterium marinum assessed as enlarged yolk sac area at 6 to 8 ng. iv; parameters: species or system Danio rerio; conditions: in vivo, dose 6-8 ng
[15] = Drug metabolism in human liver microsomes assessed as 5-(2-((4-(hydroxymethyl)phenyl)amino)thiazol-4-yl)-N-(pyridin-2-yl)isoxazole-3-carboxamide formation at 100 uM measured after 180 mins by HR-MS analysis; type: ADME, Microsome; conditions: 3 h; outline: as §1
[16] = Drug metabolism in human liver microsomes assessed as 5-(2-((3-hydroxy-4-methylphenyl)amino)thiazol-4-yl)-N-(pyridin-2-yl)isoxazole-3-carboxamide formation at 100 uM measured after 180 mins by HR-MS analysis; type: ADME, Microsome; conditions: 3 h; outline: as §1
[17] = Drug metabolism in human liver microsomes assessed as retention time of 5-(2-((4-(hydroxymethyl)phenyl)amino)thiazol-4-yl)-N-(pyridin-2-yl)isoxazole-3-carboxamide at 250 nM by HPLC-MS/MS analysis; type: ADME, Microsome; conditions: 0.25 µM; outline: as §2
[18] = Drug metabolism in human liver microsomes assessed as retention time of 5-(2-((3-hydroxy-4-methylphenyl)amino)thiazol-4-yl)-N-(pyridin-2-yl)isoxazole-3-carboxamide at 250 nM by HPLC-MS/MS analysis; type: ADME, Microsome; conditions: 0.25 µM; outline: as §2

Row | SMILES | MIC90 [1] | IC50 at 72 h [2] | t1/2 [3] | inhibition at 100 µM [4] | inhibition at 100 µM [5] | Drug metabolism [6] | Drug metabolism [7] | Retention_time [8] | Retention_time [9] | Retention_time [10] | MIC90 [11] | Activity [12] | Activity [13] | Activity [14] | Drug metabolism [15] | Drug metabolism [16] | Retention_time [17] | Retention_time [18]
1 | O=C(Nc1ccccc1)c1cc(-c2csc(Nc3ccccc3)n2)on1 | 1.25 µg/mL (≈ 3.45 µM) | 11.9 µg/mL (≈ 32.8 µM) | 43 min | 50% | 50% | – | – | – | – | – | – | – | – | – | – | – | – | –
2 | Cc1ccc(Nc2nc(-c3cc(C(=O)Nc4ccccc4)no3)cs2)cc1 | 1 µg/mL (≈ 2.66 µM) | 88 µg/mL (≈ 234 µM) | 35 min | – | – | Metabolite_Detected | Metabolite_Detected | 22.95 min | 25.44 min | 23.65 min | 0.5 µg/mL (≈ 1.33 µM) | Active | Toxic | Toxic | – | – | – | –
3 | Cc1ccc(Nc2nc(-c3cc(C(=O)Nc4ccccn4)no3)cs2)cc1 | 0.5 µg/mL (≈ 1.32 µM) | 22 µg/mL (≈ 58.3 µM) | 16 min | – | – | – | – | – | – | 21.97 min | 0.5 µg/mL (≈ 1.32 µM) | – | – | – | Metabolite_Detected | Metabolite_Detected | 21.01 min | 23.73 min
4 | Cc1ccc(Nc2nc(-c3cc(C(=O)Nc4cc(C)ccn4)no3)cs2)cc1 | 1 µg/mL (≈ 2.55 µM) | 86.3 µg/mL (≈ 220 µM) | – | 50% | 50% | – | – | – | – | – | – | – | – | – | – | – | – | –
5 | O=C(Nc1ccccn1)c1cc(-c2csc(Nc3ccccc3)n2)on1 | > 20 µg/mL | – | 66 min | 50% | 50% | – | – | – | – | – | – | – | – | – | – | – | – | –
